The text below walks through data of ChEMBL document CHEMBL4321819, “Simple Structural Modifications Converting a Bona fide MDM2 PROTAC Degrader into a Molecular Glue Molecule: A Cautionary Tale in the Design of PROTAC Degraders” (J Med Chem, 2019).

Experiment [1] addresses Protein cereblon/Eukaryotic peptide chain release factor GTP-binding subunit ERF3A (Homo sapiens) (UniProt Q96SW2+P15170). In words: Inhibition of cereblon binding with GSPT1 in human MDA-MB-231 cells assessed as decrease in GSPT1 degradation at 0.1 uM after 2 hrs in presence of 30 uM lenalidomide by Western blot analysis. The experiment is classed as cell-based. A digest of the protocol:
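MDA-MB-231 or MDA-MB-468 cells were treated 2 h with or without 30 μM lenalidomide to block cereblon binding. GSPT1 protein level was then assessed by Western blotting.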

Experiment [2] in a line: Antiproliferative activity against human RS4:11/IRMI-2 cells harboring p53 hotspot mutation Y236H/R249G assessed as cell growth inhibition without interaction with cereblon after 4 days by WST-8 assay. The following applies: RS4-11, 96 h. The experiment is classed as functional, cell-based. The method, boiled down:
(§1)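 Leukemia cells seeded at 10000–20000 cells/well, breast cancer lines at 5000–10000 cells/well. Serially diluted compound added, then 4 days at 37 °C, 5% CO2. Growth read with WST-8 reagent after at least 1 h, absorbance at 450 nm. RS4;11, MOLM-13 and breast lines were grown in RPMI 1640; MV-4-11 and HL-60 in IMDM; all with 10% FBS. Mean ± SE, at least three independent experiments.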
(In general: Tetrazolium assays rely on reduction of a dye to a coloured formazan, in cell work by metabolically active cells.)

Another experiment has as its system RS4-11. In words: Antiproliferative activity against human RS4:11 cells expressing wild type p53 assessed as cell growth inhibition without interaction with cereblon after 4 days by WST-8 assay. Type of experiment: functional, cell-based. The following applies: RS4-11, 96 h. The method, boiled down:
as §1

In experiment [3] the test system is MDA-MB-468. Put plainly: Antiproliferative activity against human MDA-MB-468 cells assessed as cell growth inhibition after 4 days in presence of control siRNA for 2 days followed by compound treatment by WST-8 assay. The experiment is classed as functional, cell-based. A digest of the protocol: (§2)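 MDA-MB-231 or MDA-MB-468 cells transfected for 2 days using Lipofectamine RNAiMAX with MDM2 siRNA, one of two CRBN siRNAs, or non-targeting control siRNA. Compound then added and growth read by WST-8 at 450 nm.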

Experiment [4] concerns the target Protein cereblon/Eukaryotic peptide chain release factor GTP-binding subunit ERF3A/DNA damage-binding protein 1/Cullin-4A (Homo sapiens) (UniProt Q96SW2+Q16531+Q13619+P15170). Put plainly: Protac activity at GSPT1/CUL4/DDB1/CRBN in human RS4:11 cells expressing wild type p53 assessed as decrease in GSPT1 protein level at 10 nM by Western blot analysis. Type of experiment: cell-based. The following applies: TDE = time-dependent effect. The method, boiled down:
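RS4;11 (wild-type p53) or RS4;11/IRMI-2 (MDM2 inhibitor-resistant derivative, mutant p53) cells kept in RPMI 1640 with 10% FBS at 37 °C, 5% CO₂. 2×10^6 cells/well treated at the indicated concentrations and times, then lysed in ice-cold lysis buffer with protease inhibitor. GSPT1 detected by Western blot with a specific antibody.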

For experiment [5], the target named is Eukaryotic peptide chain release factor GTP-binding subunit ERF3A (Homo sapiens, UniProt P15170). In words: Induction of GSPT1 degradation in human RS4:11 cells measured after 24 hrs by Western blot analysis. The experiment is classed as cell-based.
Experiment [6] addresses Cellular tumor antigen p53 (Homo sapiens) (UniProt P04637). In words: Activation of p53 in human RS4:11 cells assessed as increase in CDKN1A mRNA expression at 3 nM after 1 to 2 hrs by qRT-PCR analysis. The experiment is classed as cell-based. The method, boiled down:
(§3)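 RS4;11 cells (RPMI 1640, 10% FBS, 37 °C, 5% CO2) treated with 3 nM or 10 nM compound; total RNA extracted and mRNA of p53 targets MDM2, CDKN1A, PUMA and BAX quantified by qRT-PCR. Mean ± standard error from at least three independent experiments.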

For experiment [7] the target is unchanged. Put plainly: Activation of p53 in human RS4:11 cells assessed as increase in PUMA mRNA expression at 3 nM after 1 to 2 hrs by qRT-PCR analysis. Type of experiment: cell-based. The method, boiled down: as §3
For orientation: Real-time PCR tracks product formation cycle by cycle.

For experiment [8], the target named is T1, E3 ubiquitin-protein ligase Mdm2 (Homo sapiens, UniProt Q00987). In words: Induction of MDM2 degradation in human RS4:11 cells assessed as upregulation of p53 at 1 to 30 nM after 1 hr by Western blot analysis. Type of experiment: cell-based. The method, boiled down: (§4)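 Western blots of MDM2 and p53 protein were run on RS4;11 cells (wild-type p53) in RPMI 1640 with 10% FBS. 2×10^6 cells/well were treated at the indicated concentrations for 1 h or 2 h. Lysis was in ice-cold buffer with protease inhibitor, followed by probing with specific antibodies.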
On the technique in general: A western blot detects proteins with antibodies after separation by electrophoresis.

A further experiment has as its system HL-60. Put plainly: Antiproliferative activity against human HL60 cells with lack of p53 assessed as cell growth inhibition after 4 days by WST-8 assay. The experiment is classed as functional, cell-based. Particulars: HL-60, 96 h. The method, boiled down: as §1
In experiment [9] the target is T1, E3 ubiquitin-protein ligase Mdm2. Put plainly: Induction of MDM2 degradation in human RS4:11 cells assessed as downregulation of MDM2 at 1 to 30 nM after 2 hrs by Western blot analysis. The experiment is classed as cell-based. A digest of the protocol: as §4
For experiment [10] the target is unchanged. Put plainly: Induction of MDM2 degradation in human RS4:11/IRMI-2 cells harboring p53 hotspot mutation Y236H/R249G assessed as downregulation of MDM2 at 1 to 30 nM after 2 hrs by Western blot analysis. Type of experiment: cell-based. The method, boiled down: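 RS4;11/IRMI-2 cells are an MDM2 inhibitor-resistant line derived from RS4;11, with p53 mutations confirmed by sequencing. 2×10^6 cells/well were treated 2 h at the indicated concentrations. MDM2 protein was probed by Western blot after lysis in ice-cold buffer with protease inhibitor.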

Experiment [11] deals with MDA-MB-468. In words: Antiproliferative activity against human MDA-MB-468 cells harboring mutant p53 assessed as cell growth inhibition after 4 days by WST-8 assay. Type of experiment: functional, cell-based. Particulars: MDA-MB-468, 96 h. The method, boiled down:
as §1

For experiment [12], the system named is MDA-MB-468. In words: Antiproliferative activity against human MDA-MB-468 cells harboring mutant p53 assessed as cell growth inhibition without interaction with cereblon after 4 days by WST-8 assay. The experiment is classed as functional, cell-based. The following applies: MDA-MB-468, 96 h.
A short description of experiment [13]: Antiproliferative activity against human RS4:11/IRMI-2 cells harboring p53 hotspot mutation Y236H/R249G assessed as MDM2-independent cell growth inhibition after 4 days by WST-8 assay. Type of experiment: functional, cell-based. The following applies: RS4-11, 96 h. A digest of the protocol:
as §1

The target of experiment [14] is T1, E3 ubiquitin-protein ligase Mdm2. Put plainly: Induction of MDM2 degradation in human RS4:11 cells assessed as upregulation of p53 at 1 to 30 nM after 2 hrs by Western blot analysis. The experiment is classed as cell-based. The method, boiled down: as §4
The target in experiment [15] is Cellular tumor antigen p53 (Homo sapiens) (UniProt P04637). Put plainly: Activation of p53 in human RS4:11 cells assessed as increase in MDM2 mRNA expression at 3 nM after 1 to 2 hrs by qRT-PCR analysis. The experiment is classed as cell-based. A digest of the protocol:
as §3

For a further experiment, the system named is MOLM-13. Put plainly: Antiproliferative activity against human MOLM13 cells expressing wild type p53 assessed as cell growth inhibition after 4 days by WST-8 assay. Type of experiment: functional, cell-based. The following applies: MOLM-13, 96 h. A digest of the protocol: as §1
Experiment [16] relates to MDA-MB-231. Put plainly: Antiproliferative activity against human MDA-MB-231 cells harboring mutant p53 assessed as cell growth inhibition after 4 days by WST-8 assay. The experiment is classed as functional, cell-based. The following applies: MDA-MB-231, 96 h. The method, boiled down: as §1
For experiment [17], the system named is MDA-MB-231. Put plainly: Antiproliferative activity against human MDA-MB-231 cells assessed as cell growth inhibition after 4 days in presence of control siRNA for 2 days followed by compound treatment by WST-8 assay. Type of experiment: functional, cell-based. A digest of the protocol: as §2
Experiment [18] in a line: Antiproliferative activity against human RS4:11/IRMI-2 cells harboring p53 hotspot mutation Y236H/R249G assessed as cell growth inhibition after 4 days by WST-8 assay. Type of experiment: functional, cell-based. Particulars: RS4-11, 96 h. A digest of the protocol: as §1
Experiment [19] has as its system MDA-MB-468. In words: Antiproliferative activity against human MDA-MB-468 cells transfected with MDM2 siRNA assessed as cell growth inhibition after 4 days by WST-8 assay. Type of experiment: functional, cell-based. Particulars: MDA-MB-468, 96 h. A digest of the protocol:
as §2

SMILES strings stand for the structures. Calls of active or inactive are those of the source. The rule behind the calls is not given here.

Cellular tumor antigen p53 (Homo sapiens), sequence (P04637 whole entry, looked up): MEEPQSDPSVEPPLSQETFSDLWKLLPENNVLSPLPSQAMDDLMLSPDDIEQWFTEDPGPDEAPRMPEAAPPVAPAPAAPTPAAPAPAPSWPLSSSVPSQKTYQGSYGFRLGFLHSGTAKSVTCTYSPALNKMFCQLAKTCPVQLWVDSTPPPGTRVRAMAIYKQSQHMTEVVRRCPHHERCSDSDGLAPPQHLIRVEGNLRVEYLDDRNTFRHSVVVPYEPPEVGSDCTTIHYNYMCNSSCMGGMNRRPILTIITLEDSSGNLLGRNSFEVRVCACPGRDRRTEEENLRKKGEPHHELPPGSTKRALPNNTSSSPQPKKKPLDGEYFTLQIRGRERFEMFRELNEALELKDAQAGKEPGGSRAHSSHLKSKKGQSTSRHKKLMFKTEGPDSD
T1 sequence (Q00987 whole entry, looked up): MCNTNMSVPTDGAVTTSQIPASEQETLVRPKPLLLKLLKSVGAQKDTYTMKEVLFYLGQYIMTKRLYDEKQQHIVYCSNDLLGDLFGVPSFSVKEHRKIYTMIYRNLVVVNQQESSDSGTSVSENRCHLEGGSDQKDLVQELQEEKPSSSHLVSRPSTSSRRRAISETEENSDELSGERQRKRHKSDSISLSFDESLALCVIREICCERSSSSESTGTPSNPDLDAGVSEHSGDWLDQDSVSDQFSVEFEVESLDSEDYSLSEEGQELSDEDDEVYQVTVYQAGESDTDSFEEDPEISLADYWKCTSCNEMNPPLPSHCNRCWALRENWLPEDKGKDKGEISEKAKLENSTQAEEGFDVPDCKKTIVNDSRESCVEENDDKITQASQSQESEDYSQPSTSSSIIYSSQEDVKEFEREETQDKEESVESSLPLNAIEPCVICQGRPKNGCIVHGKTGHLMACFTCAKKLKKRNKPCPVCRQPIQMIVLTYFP
Eukaryotic peptide chain release factor GTP-binding subunit ERF3A, sequence (P15170 whole entry): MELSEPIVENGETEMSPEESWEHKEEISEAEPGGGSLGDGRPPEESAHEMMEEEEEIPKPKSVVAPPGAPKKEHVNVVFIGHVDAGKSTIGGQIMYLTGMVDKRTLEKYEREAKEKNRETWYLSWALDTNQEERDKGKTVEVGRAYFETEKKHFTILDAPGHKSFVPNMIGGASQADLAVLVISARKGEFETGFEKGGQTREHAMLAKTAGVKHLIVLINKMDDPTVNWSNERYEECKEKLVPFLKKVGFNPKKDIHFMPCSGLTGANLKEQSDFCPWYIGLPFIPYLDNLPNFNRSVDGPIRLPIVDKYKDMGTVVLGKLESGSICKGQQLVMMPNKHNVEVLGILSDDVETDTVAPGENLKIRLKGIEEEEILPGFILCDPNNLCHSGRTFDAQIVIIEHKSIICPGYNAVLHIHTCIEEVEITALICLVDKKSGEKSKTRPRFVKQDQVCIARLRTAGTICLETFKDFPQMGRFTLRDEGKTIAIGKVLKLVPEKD
Protein cereblon/Eukaryotic peptide chain release factor GTP-binding subunit ERF3A (Homo sapiens), sequence (P15170 whole entry, looked up): as the sequence (P15170 whole entry) above
Protein cereblon/Eukaryotic peptide chain release factor GTP-binding subunit ERF3A (Homo sapiens), sequence (Q96SW2 whole entry, looked up): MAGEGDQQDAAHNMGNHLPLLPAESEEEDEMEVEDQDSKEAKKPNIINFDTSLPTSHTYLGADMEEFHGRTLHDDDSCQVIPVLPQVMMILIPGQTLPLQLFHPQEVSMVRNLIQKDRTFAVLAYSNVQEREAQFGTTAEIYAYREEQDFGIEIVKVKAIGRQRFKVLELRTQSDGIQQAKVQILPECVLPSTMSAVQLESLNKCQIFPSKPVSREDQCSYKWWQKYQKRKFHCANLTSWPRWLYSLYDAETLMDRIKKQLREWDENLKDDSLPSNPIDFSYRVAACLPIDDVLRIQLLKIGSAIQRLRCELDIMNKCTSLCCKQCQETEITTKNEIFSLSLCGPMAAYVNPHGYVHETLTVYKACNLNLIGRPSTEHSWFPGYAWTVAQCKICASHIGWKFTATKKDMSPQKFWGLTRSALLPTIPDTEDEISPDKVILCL
Protein cereblon/Eukaryotic peptide chain release factor GTP-binding subunit ERF3A/DNA damage-binding protein 1/Cullin-4A (Homo sapiens), sequence (P15170 whole entry, looked up): as the sequence (P15170 whole entry) above
Protein cereblon/Eukaryotic peptide chain release factor GTP-binding subunit ERF3A/DNA damage-binding protein 1/Cullin-4A (Homo sapiens), sequence (Q13619 whole entry, looked up): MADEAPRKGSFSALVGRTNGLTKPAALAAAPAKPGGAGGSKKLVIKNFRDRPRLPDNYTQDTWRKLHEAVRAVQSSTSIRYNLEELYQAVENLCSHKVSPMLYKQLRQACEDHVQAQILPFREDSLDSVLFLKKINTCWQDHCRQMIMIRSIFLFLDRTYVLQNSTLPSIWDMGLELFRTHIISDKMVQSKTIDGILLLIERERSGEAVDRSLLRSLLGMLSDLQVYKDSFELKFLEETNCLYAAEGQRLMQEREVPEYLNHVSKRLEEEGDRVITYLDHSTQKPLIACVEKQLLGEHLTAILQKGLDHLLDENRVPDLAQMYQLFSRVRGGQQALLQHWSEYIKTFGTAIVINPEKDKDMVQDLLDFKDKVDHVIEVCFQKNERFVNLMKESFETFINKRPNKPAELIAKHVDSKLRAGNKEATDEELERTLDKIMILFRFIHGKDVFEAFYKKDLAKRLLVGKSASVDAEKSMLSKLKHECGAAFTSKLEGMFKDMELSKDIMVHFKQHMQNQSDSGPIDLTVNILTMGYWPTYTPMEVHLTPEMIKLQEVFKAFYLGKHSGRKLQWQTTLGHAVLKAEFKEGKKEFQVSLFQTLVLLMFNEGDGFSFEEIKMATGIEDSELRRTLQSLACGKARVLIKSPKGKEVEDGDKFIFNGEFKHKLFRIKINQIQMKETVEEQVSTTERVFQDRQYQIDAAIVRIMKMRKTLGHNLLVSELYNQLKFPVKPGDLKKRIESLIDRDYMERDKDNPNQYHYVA
Protein cereblon/Eukaryotic peptide chain release factor GTP-binding subunit ERF3A/DNA damage-binding protein 1/Cullin-4A (Homo sapiens), sequence (Q16531 whole entry, looked up): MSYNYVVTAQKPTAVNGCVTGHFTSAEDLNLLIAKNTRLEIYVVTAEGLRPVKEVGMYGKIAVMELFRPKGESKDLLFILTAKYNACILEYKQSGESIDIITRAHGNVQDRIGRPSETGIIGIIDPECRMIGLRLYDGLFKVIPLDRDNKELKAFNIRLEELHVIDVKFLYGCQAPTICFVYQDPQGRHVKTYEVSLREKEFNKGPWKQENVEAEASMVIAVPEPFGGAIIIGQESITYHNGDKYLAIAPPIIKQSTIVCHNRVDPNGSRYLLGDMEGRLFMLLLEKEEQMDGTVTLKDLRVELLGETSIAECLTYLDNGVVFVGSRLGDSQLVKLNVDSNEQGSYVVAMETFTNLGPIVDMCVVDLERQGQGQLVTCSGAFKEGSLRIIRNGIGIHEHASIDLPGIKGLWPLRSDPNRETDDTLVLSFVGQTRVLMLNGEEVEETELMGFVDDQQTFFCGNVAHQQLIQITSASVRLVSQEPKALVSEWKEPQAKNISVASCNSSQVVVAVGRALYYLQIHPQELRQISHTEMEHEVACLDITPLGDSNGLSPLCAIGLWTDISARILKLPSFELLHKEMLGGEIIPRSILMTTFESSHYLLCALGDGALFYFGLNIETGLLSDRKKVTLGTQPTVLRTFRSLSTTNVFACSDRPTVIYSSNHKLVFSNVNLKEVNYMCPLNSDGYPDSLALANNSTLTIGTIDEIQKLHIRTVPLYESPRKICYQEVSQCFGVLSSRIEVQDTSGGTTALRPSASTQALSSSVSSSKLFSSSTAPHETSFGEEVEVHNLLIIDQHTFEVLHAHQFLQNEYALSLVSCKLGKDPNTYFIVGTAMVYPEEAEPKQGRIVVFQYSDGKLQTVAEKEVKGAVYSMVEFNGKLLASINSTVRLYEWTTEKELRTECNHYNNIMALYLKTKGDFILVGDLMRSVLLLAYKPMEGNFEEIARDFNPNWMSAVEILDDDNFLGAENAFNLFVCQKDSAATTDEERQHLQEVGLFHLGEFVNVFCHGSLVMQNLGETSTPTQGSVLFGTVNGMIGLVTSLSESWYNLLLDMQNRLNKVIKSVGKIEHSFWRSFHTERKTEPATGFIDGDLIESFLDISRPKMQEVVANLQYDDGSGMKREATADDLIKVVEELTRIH
Protein cereblon/Eukaryotic peptide chain release factor GTP-binding subunit ERF3A/DNA damage-binding protein 1/Cullin-4A (Homo sapiens), sequence (Q96SW2 whole entry, looked up): as the sequence (Q96SW2 whole entry, looked up) above

One may read the IC50 as the midpoint of a concentration-inhibition curve. In general, DC50 refers to the concentration giving 50% degradation. Take `O=C1CCC(N2Cc3c(CCCCCNC(=O)[C@@H]4NC5(CCCCC5)[C@@]5(C(=O)Nc6cc(Cl)ccc65)[C@H]4c4cccc(Cl)c4F)cccc3C2=O)C(=O)N1` (some centres not stated): the inhibition entry in experiment [1] was “Active”. Further, the IC50 in experiment [2] is 2.6 nM; with RS4-11 it was 0.17 nM; in the experiment on MDA-MB-468 [3], 31.1 nM; in the experiment on HL-60, 8.3 nM; in the experiment on MDA-MB-468 [11], 26.4 nM; in the experiment with MDA-MB-468 [12], 26.4 nM. The 50% inhibitory concentration (IC50) amounted to 2.6 nM in [13]; 24.6 nM in the experiment with MOLM-13; 39.4 nM in the experiment with MDA-MB-231 [16]; 28.9 nM with MDA-MB-231 [17]; 3.4 nM in experiment [18]; 19.8 nM in the experiment with MDA-MB-468 [19]. Moreover, the Activity entry in [4] was “Tde”. This molecule also came in with a half-maximal degradation concentration (DC50) in experiment [5] of 1.3 nM. Moreover, the outcome in experiment [6], in [7], in experiment [8], in experiment [14] and in experiment [15] was inactive. The result in experiment [9] and in [10] was Active.
